Assay results collected from several papers.
Protocols differ between the studies behind these lines.
Target: Aurora kinase C (AURKC, Homo sapiens, UniProt Q9UQB9)
Residues used in one study (Q9UQB9 1-309): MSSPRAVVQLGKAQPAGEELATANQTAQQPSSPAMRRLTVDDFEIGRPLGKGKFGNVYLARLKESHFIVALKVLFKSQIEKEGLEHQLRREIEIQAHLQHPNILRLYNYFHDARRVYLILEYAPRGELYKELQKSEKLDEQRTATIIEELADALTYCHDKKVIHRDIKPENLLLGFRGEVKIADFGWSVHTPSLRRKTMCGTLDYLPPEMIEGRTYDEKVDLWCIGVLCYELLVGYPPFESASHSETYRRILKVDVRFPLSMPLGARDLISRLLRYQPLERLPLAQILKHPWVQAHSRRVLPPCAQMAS

CN(C)c1ncc(F)c(-c2cnn3ncccc23)n1 — remaining binding (binding; 1 µM): 100%
O=C(O)[C@@H]1[C@@H](Cn2nnc3ccccc3c2=O)CC[C@H]1C(=O)c1ccc(OCCC2CCOCC2)cc1 — remaining binding (cell-free assay, competition with immobilised ligand; 1 µM): 100%
O=C(c1ccc(Nc2ncc(Cl)c(-c3cc4ccccc4s3)n2)cc1)N1CCC(N2CCCC2)CC1 — remaining binding (binding, competition with immobilised ligand; 1 µM): 1.8%
CN(CCCC(F)(F)F)c1nccc(-c2cnn3ncccc23)n1 — remaining binding (binding; 1 µM): 100%
C[C@@H](c1ccc(-n2cnc3c(N)ncnc32)cc1)N1CCc2nn(C)c(Cc3ccccc3)c2C1=O — remaining binding (binding, competition with immobilised ligand; 0.1 µM): 79%
N[C@H]1CCN(c2nccc(-c3cnn4ncccc34)n2)C1 — remaining binding (binding; 1 µM): 97%
O=C(NCCCN1CCOCC1)c1ccc(Nc2nccc(-c3cc4ccccc4s3)n2)cc1 — remaining binding (binding, competition with immobilised ligand; 1 µM): 32%
O=C(NC[C@@H]1[C@H]2CN(C(=O)OCc3cc(C(F)(F)F)cc(C(F)(F)F)c3)C[C@@H]12)c1ccc2[nH]nnc2c1 — remaining binding (cell-free assay, competition with immobilised ligand; 1 µM): 91%
F[C@@H]1CCN(c2nccc(-c3cnn4ncccc34)n2)C1 — remaining binding (binding; 1 µM): 100%
Nc1ncc2c(n1)-c1c([nH]c3ccc(C#CC4CC4)cc13)CCCC2 — remaining binding (binding, competition with immobilised ligand; 1 µM): 86%
CNC(=O)[C@@H]1CC[C@@H](n2c(-c3ccc4cnccc4c3)nc3ccc(C(=O)NCc4cccc(C(N)=O)c4)cc32)C1 — remaining binding (binding, competition with immobilised ligand; 1 µM): 100%
O=C(NCC1CCOCC1)c1n[nH]cc1NC(=O)c1c(F)cccc1F — remaining binding (binding, competition with immobilised ligand; 1 µM): 79%
COc1ccnn2ncc(-c3ccnc(N(C)C)n3)c12 — remaining binding (binding; 1 µM): 100%
O=C(c1ccc(Nc2ncc(Cl)c(-c3ccc(Cl)s3)n2)cc1)N1CCC(N2CCCC2)CC1 — remaining binding (binding, competition with immobilised ligand; 1 µM): 2.8%
O=C(N1CCS(=O)(=O)CC1)N1C[C@H](c2ccc(OC(F)(F)F)cc2)C[C@H](c2nc(C3CC3)no2)C1 — remaining binding (cell-free assay, competition with immobilised ligand; 1 µM): 99%
COc1ncc2cc3ccccc3nc2c1C#N — remaining binding (cell-free assay, competition with immobilised ligand; 5 µM): 100%
CO[C@H]1CC[C@H](CNc2ccc(S(=O)(=O)NC(=O)c3ccc(N4CCN(CC5=C(c6ccc(Cl)cc6)CC(C)(C)CC5)CC4)cc3Oc3cnc4[nH]ccc4c3)cc2[N+](=O)[O-])CC1 — remaining binding (cell-free assay, competition with immobilised ligand; 1 µM): 87%
CN(C)c1nccc(-c2cnn3ncccc23)n1 — remaining binding (binding; 1 µM): 100%
CO[C@@H](C)c1c(Nc2ccc([C@H](N(C)C(=O)C3CCS(=O)(=O)CC3)C(F)(F)F)cc2)cnc2cc(Cl)nn12 — remaining binding (cell-free assay, competition with immobilised ligand; 1 µM): 77%
C[C@H]1CCN(c2nccc(-c3cnn4ncccc34)n2)C1 — remaining binding (binding; 1 µM): 95%
COc1cnc(Nc2cccc(S(N)(=O)=O)c2)nc1N1CCN(c2ccccc2)CC1 — remaining binding (binding, competition with immobilised ligand; 1 µM): 84%
COc1cccc(CNC(=O)c2nc3scc(COCc4ccc(C(=O)O)cc4)c3c(=O)[nH]2)c1 — remaining binding (cell-free assay, competition with immobilised ligand; 1 µM): 67.3%
